Source: PubChem BioAssay
Compounds with a hit are over-represented: about 3% of the library has one in this group of screens.
MPTP inh: blocks calcium-induced mitochondrial swelling; inhibition, % at 10 µM; AID 602449; 360,000 compounds, 1.4% hits; isolated mouse mitochondria, Ca2+ swelling absorbance, 30 min;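 active means inhibition of 50% or more, scaled per plate between neutral and stimulator controls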
UBC13 polyUb: blocks human UBC13 polyubiquitin chain formation | P61088 | inhibition, % at 20 µM | AID 485273 | 330,000 compounds, 0.47% hits | TR-FRET; in the data active means inhibition above about 45%, passing the limit was not always enough
Target sequence (P61088 whole entry, looked up): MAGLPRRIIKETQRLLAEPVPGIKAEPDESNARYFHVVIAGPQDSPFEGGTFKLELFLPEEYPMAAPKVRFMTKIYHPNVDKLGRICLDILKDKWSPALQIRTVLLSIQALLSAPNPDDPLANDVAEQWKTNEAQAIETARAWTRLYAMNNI
MIN6 prolif: induces beta-cell replication in MIN6 cells; MIN6 cells proliferation, ATPlite luminescence, 48 h; cells starved in 0.2% serum; 100% = growth in 10% serum; proliferation, % at 10 µM; 330,000 compounds, 0.29% hits;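 active means compounds whose signal lies at least 3.5 SD above the mean of all wells on their plate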
Granule exo inh: lytic granule exocytosis inhibition; TALL-104 LAMP-1 surface exposure, flow cytometry; cells stimulated with thapsigargin and PMA; inhibition, % at 10 µM; 360,000 compounds, 0.66% hits;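 active means inhibition above about 55%, limit read from the data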
iPSC survival up: hiPSC single-cell survival enhancement; ATPlite luminescence; 100% = ROCK inhibitor wells, 0% = DMSO; survival enhancement, % at 20 µM; 360,000 compounds, 0.044% hits; AID 602274; in the data active means survival enhancement above about 18%;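 further: cells exposed to compounds for 16 hours before the ATP read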
Apaf1 inhib: blocks human Apaf-1 apoptosome activity. reconstituted apoptosome caspase-3 activity, DEVD-Rh110 fluorescence. inhibition, % at 20 µM. O14727. AID 489030. 330,000 compounds, 0.71% hits; active means inhibition of at least 40% at 20 µM
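Assay system: Apoptosome proteins | Medium: pH 7.5 Hepes buffer with CHAPS, BSA, DTT | Also added: Cytochrome c and DEVD-Rh110 substrate | Times: 30 min plus 50 min, RT | Detection: Rhodamine 110 fluorescence at Ex 480/Em 540 nm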
MPTP counter: Rhodamine 123 counter-screen of mitochondrial pore hits; AID 624504; isolated mitochondria, membrane potential, Rhodamine 123 fluorescence; shares compounds with MPTP inh; inhibition, % at 10 µM; 5,000 compounds, 78% hits; in the data active means inhibition above about 22%
MPTP abs DR: MPTP inhibition, dose response swelling confirmation; shares compounds with MPTP inh; isolated mitochondria swelling, absorbance; IC50, µM; 780 compounds, 58% hits; AID 651561; in the data active means IC50 below about 20 µM
MPTP cs DR: active in counter-screen for permeability transition pore inhibitors. 780 compounds, 49% hits. AID 651564. isolated mitochondria counterscreen, fluorescence read-out. IC50, µM. shares compounds with MPTP inh; in the data active means IC50 below about 80 µM
Large screens that a line does not name were inactive (follow-up assays come after a bar, where shown).

FC(F)(F)c1cccc(NC(=S)Nc2ccc(Cl)cc2Cl)c1	MPTP inh 98.3 | MPTP counter 108.6
CC1(C)N=C(N)N=C(N)N1c1ccccc1	none
CNC(=S)N(CCc1c(C)[nH]c2ccc(F)cc12)Cc1ccco1	none
Cc1cc(C(C)(C)C)ccc1OCCCCN1CCCC1	MPTP inh 50.9 | MPTP counter inactive | MPTP abs DR 6.77 | MPTP cs DR 12.6
COC(=O)[C@]12CCCCC=C1N(Cc1cccc3ccccc13)C(=O)[C@H](CC(=O)NCC13CC4CC(CC(C4)C1)C3)C2	none (no result: UBC13 polyUb, MIN6 prolif, Apaf1 inhib)
Cc1ccc(CNC(=O)Nc2ccc(OC(F)(F)F)cc2)n1C	none
COc1ccc(-c2n(CC(=O)OC3CC(C)CCC3C(C)C)c3ccccc3[n+]2C)cc1 (stereo not drawn)	MPTP inh 50 (no result: UBC13 polyUb, MIN6 prolif, Apaf1 inhib) | MPTP counter 94
COc1ccc(NC(=S)NC(NC(=O)c2cccc(C)c2)C(Cl)(Cl)Cl)c([N+](=O)[O-])c1 (stereo not drawn)	MPTP inh 71.4 | MPTP counter 63.5
O=C(CSc1nc2ccccc2c(=O)n1CCCN1CCOCC1)Nc1ccc(F)c(Cl)c1	none
COc1cc(/C=C2\C(=O)N(c3ccccc3)N=C2C)ccc1Oc1ccc([N+](=O)[O-])cc1[N+](=O)[O-]	MPTP inh 88.4 (no result: UBC13 polyUb, MIN6 prolif, Apaf1 inhib) | MPTP counter 61.4
NC(=O)c1c(-c2ccc(Cl)cc2Cl)csc1NC(=O)Cc1ccccc1	MPTP inh 103 (no result: UBC13 polyUb, MIN6 prolif, Apaf1 inhib) | MPTP counter 90
CCCCCCCCCCn1c2c(c(=N)c3c1CCC3)CCC2	MPTP inh 84.7, UBC13 polyUb 61.9, Apaf1 inhib 73.9 | MPTP counter 99.4
C#CCOCCOCCOCCNc1nc(N2CCOCC2)nc(N2CCN(C(=O)[C@H](Cc3cc4ccccc4[nH]3)n3cc([C@@H](N)C(C)CC)nn3)CC2)n1 (stereo partly drawn)	none
Cc1c(NC(=O)Nc2ccc(Cl)c(Cl)c2)sc(=S)n1C	MPTP inh 51 | MPTP counter 64
CC(=O)Nc1cc(-c2ccccc2N(C)C)cn2c(-c3ccccc3)cnc12	none (no result: UBC13 polyUb, MIN6 prolif, Apaf1 inhib)
O=C(N/N=C(\CC(=O)c1cccs1)C(F)(F)F)c1ccncc1	none
COc1cc(NC(=O)Nc2cccc([N+](=O)[O-])c2)cc(OC)c1	MPTP inh 98 | MPTP counter 89
COc1ccccc1N(Cc1ccccc1)S(=O)(=O)c1cccc(C(=O)NC2CC(C)(C)NC(C)(C)C2)c1	MPTP inh 84.5 | MPTP counter inactive | MPTP abs DR 7.59 | MPTP cs DR inactive
CC(C)=C(NC(=O)c1ccccc1Cl)C(=O)NCCc1nc2ccccc2[nH]1	none (no result: UBC13 polyUb, MIN6 prolif, Apaf1 inhib)
CCCCN1CC(COCc2ccccc2)Oc2cccc(Oc3ccc(C)cc3)c2S1(=O)=O (stereo not drawn)	none (no result: UBC13 polyUb, MIN6 prolif, Apaf1 inhib)
Cc1nc(SCc2nc3cc(Cl)c(F)cc3[nH]2)c2oc3ccccc3c2n1	MPTP inh 62.8 | MPTP counter 79.8
Oc1c(Br)cc(Br)cc1CNc1ccc(F)cc1	MPTP inh 77.8 | MPTP counter 80.9
CCOC(=O)C1CCCN(C(=O)CSc2nnnn2C)C1 (stereo not drawn)	none
CCOC(=O)c1ccc(NC(=O)CCc2nc(-c3cccc(C)c3)no2)cc1	MPTP inh 85.1 | MPTP counter 91.1
Cc1ccc(CNC(=O)/C=C/[C@H]2O[C@@H](n3cc(C)c(=O)[nH]c3=O)C[C@@H]2O)o1	none (no result: UBC13 polyUb, MIN6 prolif, Apaf1 inhib)
C#CCOCCOCCOCCNc1nc(N2CCN(C(=O)[C@H](CCCCN)n3cc(C(N)CO)nn3)CC2)nc(N2CCN(C(=O)[C@H](CCC(=O)O)n3cc(C(N)Cc4ccc(O)cc4)nn3)CC2)n1 (stereo partly drawn)	none (no result: MPTP inh, Granule exo inh, iPSC survival up)
CCOc1ccccc1Nc1cc(C)nc2ccccc12	none (no result: UBC13 polyUb, MIN6 prolif, Apaf1 inhib)
COc1cc2nc(N3CCN(c4cc(C)ccc4C)CC3)nc(N)c2cc1OC	none
COc1ccc(Cc2nc3ccc(C(=O)NCC4COCCO4)cc3o2)cc1OC (stereo not drawn)	none
Fc1nc(F)c(F)c(NCCCNc2c(F)c(F)nc(F)c2F)c1F	MPTP inh 93 | MPTP counter 94
COc1ccc(OCCCC(=O)NNC(=O)c2ccncc2)cc1	none
O=S(=O)(Cc1nnnn1-c1ccccc1)c1ccc(F)cc1	none
Cc1cc(C)cc(NC(=S)/N=C(\N)Nc2nc(C)c3ccccc3n2)c1	MPTP inh 56.3 | MPTP counter inactive | MPTP abs DR inactive | MPTP cs DR inactive
N#Cc1c(C(F)(F)F)cc(-c2ccc(Cl)cc2)[nH]c1=O	MPTP inh 92.6 | MPTP counter 82.1
Nc1nc(C23CC4CCC(CC(C4)C2)C3)cs1	MPTP inh 64.3 | MPTP counter inactive | MPTP abs DR inactive | MPTP cs DR inactive
CCN(CC)c1ccc(C=C2SC(=S)NC2=O)cc1	MPTP inh 63.6 (no result: UBC13 polyUb, MIN6 prolif, Apaf1 inhib) | MPTP counter 78.4
O=C1/C(=C/c2ccc(O)c([N+](=O)[O-])c2)SC(=S)N1Cc1ccccc1	MPTP inh 72.7, Granule exo inh inconclusive | MPTP counter 55.2
CC(C(=O)Nc1ccccc1)c1ccc(-c2ccccc2)c(F)c1 (stereo not drawn)	MPTP inh 86.4 | MPTP counter 122.2
CCc1ccc(/C=C/C(=O)c2ccc(N3CCOCC3)cc2)cc1	MPTP inh 68.5 | MPTP counter inactive | MPTP abs DR inactive | MPTP cs DR 18.9
Cc1cc(C(=O)N2CCCC(CO)(Cc3ccc(F)cc3)C2)c(C)o1 (stereo not drawn)	none
CCCCCCc1cc2cc(C(=O)NC)c(=N)oc2cc1O	MPTP inh 95.9 | MPTP counter 90.9
Oc1ccc(/C=N/n2c(-c3ccco3)csc2=Nc2cccnc2)c(O)c1	none
N#Cc1c(C(F)(F)F)cc(-c2cccc(Cl)c2)[nH]c1=O	MPTP inh 94.1 | MPTP counter 89.3
CCOc1ccc(CN(C(=O)c2oc3ccccc3c2C)C2CCS(=O)(=O)C2)cc1 (stereo not drawn)	none
Cc1ccc(/C=C2\SC(=S)N(CCCC(=O)Nc3ccc(O)cc3)C2=O)cc1	none
NS(=O)(=O)c1cccc(NC(=O)COC(=O)CCc2ccccc2)c1	none
O=C(Nc1c(-c2ccc3c(c2)OCO3)[nH][nH]c1=O)c1ccc2c(c1)OCO2	none (no result: UBC13 polyUb, MIN6 prolif, Apaf1 inhib)
O=S(=O)(NC1C2CC3CC(C2)CC1C3)c1ccc(F)cc1 (stereo not drawn)	none
CCC1(C)Cc2c(sc(NC(=S)NC(=O)c3ccccc3)c2C#N)CO1 (stereo not drawn)	MPTP inh 82.9 | MPTP counter inactive | MPTP abs DR inactive | MPTP cs DR 4.51
CC(C)CNC(=S)N(CCCN(C)C)Cc1cc2cc3c(cc2[nH]c1=O)OCCO3	none
O=C(CN1C(=O)S/C(=C\c2ccccc2)C1=O)Nc1cc([N+](=O)[O-])ccc1O	MPTP inh 57.8 | MPTP counter 79.1
O=[N+]([O-])c1ccc(O)c(C(C#Cc2ccccc2)N2CCOCC2)c1 (stereo not drawn)	MPTP inh 68 | MPTP counter 87
CCOc1ccc(S(=O)(=O)NCCC(=O)NCCOc2ccccc2)cc1	none
